From ChEMBL document CHEMBL1149844, “Antibacterial C-geranylflavonoids from Paulownia tomentosa Fruits” (2008)
Values after ≈ are worked out from the molar mass of the structure shown.

Key:
Enterococcus faecalis = experiment: Antibacterial activity against Enterococcus faecalis ATCC 29212 after 24 hrs by broth microdilution method; assay type: functional; conditions: ATCC 29212, 24 h
In short: (§1)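 Bacteria grown and tested in Mueller-Hinton broth. Seven 2-fold dilutions spanning 32 to 0.5 µg mL-1, each well inoculated with bacterial suspension at 10^7 CFU mL-1, incubated 37 °C for 24 h. Turbidity read at 600 nm. MIC is the lowest concentration giving 80% growth reduction versus the compound-free growth control. DMSO (5% v/v) in TBS as negative control, triplicates.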

Candida albicans = experiment: Antibacterial activity against Candida albicans ATCC 10231 after 48 hrs by broth microdilution method; assay type: functional
In short: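 Yeast grown and tested in Mueller-Hinton broth, microdilution with seven 2-fold dilutions from 32 to 0.5 µg mL-1. Inoculum at 10^7 CFU mL-1, 37 °C for 48 h. Growth measured as turbidity at 600 nm. MIC is the lowest concentration cutting growth by 80% relative to the compound-free control. DMSO (5% v/v) in TBS as negative control, run in triplicate.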

Listeria monocytogenes = experiment: Antibacterial activity against Listeria monocytogenes ATCC 7644 after 24 hrs by broth microdilution method; assay type: functional; conditions: ATCC 7644, 24 h; in short: as §1
Pseudomonas aeruginosa = experiment: Antibacterial activity against Pseudomonas aeruginosa ATCC 27853 after 24 hrs by broth microdilution method; assay type: functional; conditions: ATCC 27853, 24 h; in short: as §1
Staphylococcus aureus = experiment: Antibacterial activity against Staphylococcus aureus ATCC 25923 after 24 hrs by broth microdilution method; assay type: functional; conditions: ATCC 25923, 24 h; in short: as §1
Bacillus cereus = experiment: Antibacterial activity against Bacillus cereus ATCC 11778 after 24 hrs by broth microdilution method; assay type: functional; conditions: ATCC 11778, 24 h; in short: as §1
Escherichia coli = experiment: Antibacterial activity against Escherichia coli ATCC 25922 after 24 hrs by broth microdilution method; assay type: functional; conditions: ATCC 25922, 24 h; in short: as §1
[1] = tested on: Staphylococcus epidermidis; experiment: Antibacterial activity against Staphylococcus epidermidis ATCC 12228 after 24 hrs by broth microdilution method; assay type: functional; conditions: ATCC 12228, 24 h; in short: as §1
Salmonella enteritidis = experiment: Antibacterial activity against Salmonella enteritidis ATCC 13076 after 24 hrs by broth microdilution method; assay type: functional, Salmonella enterica subsp. enterica serovar Enteritidis; conditions: Salmonella enterica, ATCC 13076, 24 h; in short: as §1
Bacillus subtilis = experiment: Antibacterial activity against Bacillus subtilis ATCC 6633 after 24 hrs by broth microdilution method; assay type: functional; conditions: ATCC 6633, 24 h; in short: as §1

Molecule	MIC (Enterococcus faecalis)	MIC (Candida albicans; ATCC 10231, 48 h)	MIC (Listeria monocytogenes)	MIC (Pseudomonas aeruginosa)	MIC (Staphylococcus aureus)	MIC (Bacillus cereus)	MIC (Escherichia coli)	MIC [1]	MIC (Salmonella enteritidis)	MIC (Bacillus subtilis)	MIC (Candida albicans)
COc1cc([C@@H]2CC(=O)c3c(cc(O)c(C/C=C(\C)CCC=C(C)C)c3O)O2)ccc1O	8 mg/L (≈ 18.2 µM)	> 32 mg/L	4 mg/L (≈ 9.12 µM)	> 32 mg/L	8 mg/L (≈ 18.2 µM)	4 mg/L (≈ 9.12 µM)	> 32 mg/L	4 mg/L (≈ 9.12 µM)	> 32 mg/L	8 mg/L (≈ 18.2 µM)	–
COc1cc([C@H]2Oc3cc(O)c(C/C=C(\C)CCC=C(C)C)c(O)c3C(=O)[C@@H]2O)ccc1O	4 mg/L (≈ 8.8 µM)	> 32 mg/L	2 mg/L (≈ 4.4 µM)	> 32 mg/L	2 mg/L (≈ 4.4 µM)	2 mg/L (≈ 4.4 µM)	> 32 mg/L	2 mg/L (≈ 4.4 µM)	> 32 mg/L	4 mg/L (≈ 8.8 µM)	–
COc1cc([C@@H]2CC(=O)c3c(cc(O)c(C/C=C(\C)CCC=C(C)C)c3O)O2)cc(O)c1O	4 mg/L (≈ 8.8 µM)	> 32 mg/L	4 mg/L (≈ 8.8 µM)	> 32 mg/L	2 mg/L (≈ 4.4 µM)	4 mg/L (≈ 8.8 µM)	> 32 mg/L	4 mg/L (≈ 8.8 µM)	> 32 mg/L	4 mg/L (≈ 8.8 µM)	–
COc1cc([C@@H]2CC(=O)c3c(cc(O)c(C/C=C(\C)CCC=C(C)C)c3O)O2)cc(OC)c1O	4 mg/L (≈ 8.54 µM)	> 32 mg/L	4 mg/L (≈ 8.54 µM)	> 32 mg/L	4 mg/L (≈ 8.54 µM)	4 mg/L (≈ 8.54 µM)	> 32 mg/L	4 mg/L (≈ 8.54 µM)	> 32 mg/L	4 mg/L (≈ 8.54 µM)	–
CC(C)=CCC/C(C)=C/Cc1c(O)cc2c(c1O)C(=O)C[C@@H](c1ccc(O)cc1)O2 [BONANNIONE A]	4 mg/L (≈ 9.79 µM)	> 32 mg/L	4 mg/L (≈ 9.79 µM)	> 32 mg/L	8 mg/L (≈ 19.6 µM)	4 mg/L (≈ 9.79 µM)	> 32 mg/L	4 mg/L (≈ 9.79 µM)	> 32 mg/L	4 mg/L (≈ 9.79 µM)	–
O=C(O)c1cn(C2CC2)c2cc(N3CCNCC3)c(F)cc2c1=O [CIPROFLOXACIN]	1 mg/L (≈ 3.02 µM)	–	1 mg/L (≈ 3.02 µM)	–	0.5 mg/L (≈ 1.51 µM)	1 mg/L (≈ 3.02 µM)	–	1 mg/L (≈ 3.02 µM)	0.015 mg/L (≈ 0.0453 µM)	2 mg/L (≈ 6.04 µM)	–
CC(C)=CCC/C(C)=C/Cc1c(O)cc2c(c1O)C(=O)C[C@@H](c1ccc(O)c(O)c1)O2 [NYMPHAEOL A]	4 mg/L (≈ 9.42 µM)	> 32 mg/L	4 mg/L (≈ 9.42 µM)	> 32 mg/L	4 mg/L (≈ 9.42 µM)	4 mg/L (≈ 9.42 µM)	> 32 mg/L	4 mg/L (≈ 9.42 µM)	> 32 mg/L	4 mg/L (≈ 9.42 µM)	–
COc1cc([C@@H]2CC(=O)c3c(cc(O)c(C/C=C(\C)C/C=C/C(C)(C)O)c3O)O2)ccc1O [TOMENTODIPLACONE B]	> 32 mg/L	> 32 mg/L	> 32 mg/L	> 32 mg/L	> 32 mg/L	> 32 mg/L	> 32 mg/L	> 32 mg/L	> 32 mg/L	> 32 mg/L	–
C=C(C)C(O)CC/C(C)=C/Cc1c(O)cc2c(c1O)C(=O)C[C@@H](c1ccc(O)c(OC)c1)O2 (stereo partly specified) [TOMENTODIPLACONE]	–	> 32 mg/L	32 mg/L (≈ 70.4 µM)	> 32 mg/L	16 mg/L (≈ 35.2 µM)	16 mg/L (≈ 35.2 µM)	> 32 mg/L	32 mg/L (≈ 70.4 µM)	> 32 mg/L	–	–
NYSTATIN	–	–	–	–	–	–	–	–	–	–	4 mg/L
